{"source": "paper PMC8927994", "about": "(iScience, 2022)", "key": {"[1]": {"system": "SHP2 protein", "details": "esophageal cancer KYSE520 cells; ref Wang et al., 2021; cited from earlier work"}, "[2]": {"system": "SHP2 protein", "details": "acute myeloid leukemia MV4;11 cells; ref Wang et al., 2021; cited from earlier work"}, "[3]": {"system": "bone marrow-derived macrophages (BMDMs)", "assay": "Imiquimod-induced inflammation in bone marrow-derived macrophages", "format": "cell-based, mouse"}, "[4]": {"molecular_target": "SHP1 (Homo sapiens, UniProt P29350)", "sequence (P29350 whole entry)": "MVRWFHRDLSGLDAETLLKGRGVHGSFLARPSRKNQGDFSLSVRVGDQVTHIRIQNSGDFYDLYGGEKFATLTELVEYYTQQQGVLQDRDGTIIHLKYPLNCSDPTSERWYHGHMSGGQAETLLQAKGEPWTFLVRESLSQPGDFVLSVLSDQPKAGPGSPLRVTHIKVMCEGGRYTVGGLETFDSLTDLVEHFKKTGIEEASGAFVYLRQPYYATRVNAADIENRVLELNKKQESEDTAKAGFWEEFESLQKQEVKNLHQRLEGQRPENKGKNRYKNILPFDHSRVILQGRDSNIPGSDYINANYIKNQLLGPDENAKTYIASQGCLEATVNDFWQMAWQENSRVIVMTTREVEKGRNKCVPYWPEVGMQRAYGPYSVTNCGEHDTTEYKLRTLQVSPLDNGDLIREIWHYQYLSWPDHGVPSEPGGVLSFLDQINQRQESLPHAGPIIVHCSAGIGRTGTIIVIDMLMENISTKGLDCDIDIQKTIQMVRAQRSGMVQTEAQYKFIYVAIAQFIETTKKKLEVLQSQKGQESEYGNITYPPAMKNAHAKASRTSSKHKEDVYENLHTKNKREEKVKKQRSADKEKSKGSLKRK", "assay": "SHP1 enzyme activity assay", "format": "biochemical", "details": "read-out: IC50 SHP1, DiFMUP substrate", "procedure,_shortened": "(§1)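 In-house expressed recombinant enzyme, purified by gel filtration, at the same conditions as the SHP2 assay but without IRS1 activating peptide. Test compound at 0.001–100 μM is preincubated with enzyme for 30–60 min at 25°C. DiFMUP is then added for 30 min at 25°C, and the reaction is quenched with bpV(Phen). Fluorescence is read at ex 340/em 450 nm, and IC50 comes from the dose-response curve.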"}, "[5]": {"system": "mouse peritoneal macrophages (PMs)", "assay": "Imiquimod-induced inflammation in peritoneal macrophages", "format": "cell-based"}, "[6]": {"molecular_target": "T1, PTP1B (Homo sapiens, UniProt P18031)", "T1 sequence (P18031 1-435)": "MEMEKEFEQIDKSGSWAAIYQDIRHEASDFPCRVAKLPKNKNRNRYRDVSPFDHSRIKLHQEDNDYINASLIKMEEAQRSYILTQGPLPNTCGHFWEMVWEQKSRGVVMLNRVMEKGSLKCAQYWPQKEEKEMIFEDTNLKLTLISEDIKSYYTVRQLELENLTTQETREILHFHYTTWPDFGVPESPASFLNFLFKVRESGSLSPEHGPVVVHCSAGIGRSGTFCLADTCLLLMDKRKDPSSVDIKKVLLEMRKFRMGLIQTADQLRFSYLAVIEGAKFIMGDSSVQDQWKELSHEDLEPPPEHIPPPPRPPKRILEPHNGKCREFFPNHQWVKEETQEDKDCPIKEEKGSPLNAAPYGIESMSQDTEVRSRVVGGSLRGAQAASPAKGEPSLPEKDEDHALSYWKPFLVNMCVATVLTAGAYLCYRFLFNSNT", "assay": "PTP1B enzyme activity assay", "format": "biochemical", "details": "read-out: IC50 PTP1B, DiFMUP substrate", "procedure,_shortened": "as §1"}, "[7]": {"system": "imiquimod-induced psoriasis model mice", "assay": "IMQ-induced psoriasis-like mouse model", "format": "in vivo"}, "[8]": {"details": "10 μM pretreated 3 h, 5 μM IMQ 1 h"}}, "note": "Read-outs that look alike come from different tables or passages of the source.", "data": [{"smiles": "Cc1ncsc1-c1ccc([C@H](C)NC(=O)[C@@H]2C[C@@H](O)CN2C(=O)[C@@H](NC(=O)CCCCCCCCN2CCN(C(=O)CCC(=O)Nc3cccc(Sc4ncc(N5CCC(C)(N)CC5)nc4N)c3Cl)CC2)C(C)(C)C)cc1", "note": "[SHP2-D26]", "values": [{"measurement": "reduction of SHP2 protein levels", "setting": "[1]", "result": "> 95", "unit": "%"}, {"measurement": "reduction of SHP2 protein levels", "setting": "[2]", "result": "> 95", "unit": "%"}]}, {"smiles": "CC1(N)CCN(c2cnc(-c3cccc(Cl)c3Cl)c(N)n2)CC1", "note": "[SHP099]", "values": [{"measurement": "phosphorylation levels of p-IKKα/β and p-p65 (western blot)", "setting": "[3]; [8]", "result": "inhibited the phosphorylation levels"}, {"measurement": "gene expression levels of inflammatory factors Il23a, Il22, Il6, Tnfα, Il1b, Ptgs2 (qPCR)", "setting": "[3]; pretreated 3 h, 5 μM IMQ 6 h", "result": "significantly alleviated"}, {"measurement": "IC50", "setting": "[4]", "result": "> 100", "unit": "µM"}, {"measurement": "phosphorylation levels of p-IKKα/β and p-p65 (western blot)", "setting": "[5]; [8]", "result": "inhibited the phosphorylation levels"}, {"measurement": "gene expression levels of inflammatory factors Il23a, Il22, Il6, Tnfα, Il1b, Ptgs2 (qPCR)", "setting": "[5]; pretreated 3 h, 5 μM IMQ 6 h", "result": "significantly alleviated"}, {"measurement": "IC50", "setting": "[6]", "result": "> 100", "unit": "µM"}, {"measurement": "infiltration of inflammatory cells (HE staining of skin sections)", "setting": "[7]", "result": "significantly reduced"}, {"measurement": "proliferation of epidermal cells (HE staining of skin sections)", "setting": "[7]", "result": "effectively inhibit"}]}]}
